Results gathered from unrelated publications.
Each line is one published result; the experiments were not run side by side.
Target: STE20-like serine/threonine-protein kinase (SLK, Homo sapiens, UniProt Q9H2G2)

| SMILES | effect on | action | method | concentration | endpoint | result |
| --- | --- | --- | --- | --- | --- | --- |
| COc1cc(Nc2ncc(F)c(Nc3ccc4c(n3)NC(=O)C(C)(C)O4)n2)cc(OC)c1OC | binding |  |  | 10 µM | inhibition | 100% |
| Cc1nn(C)cc1-c1nc2c(N3CCN(Cc4ccc(Cl)cc4)CC3)c(Cl)cnc2[nH]1 | binding |  | competition with immobilised ligand | 1 µM | remaining binding | 100% |
| Cn1cc(-c2cccc(N3CCc4c(sc5c4CC(C)(C)C5)C3=O)c2CO)cc(Nc2ccncn2)c1=O | enzyme activity | inhibitor |  | 1 µM | inhibition | 4% |
| COc1ncccc1-c1cnn2ccc(N3CCN(C(=O)OC(C)C)CC3)nc12 | binding |  | competition with immobilised ligand | 1 µM | remaining binding | 100% |
| CC(C)(C)c1cc(C=C(C#N)C#N)cc(Br)c1O | enzyme activity | inhibitor |  | 0.5 µM | remaining activity | 94.7% |
| Nc1ncc(-c2nc(N3CCOCC3)nc(N3CCOCC3)n2)c(C(F)F)n1 | binding |  | competition with immobilised ligand | 10 µM | remaining binding | 24% |
| Cn1cncc1[C@@](O)(COc1ccc(C#N)cc1-c1ccc(OC(F)(F)F)cc1)c1ccc(C#N)cc1 | cell-free assay |  | competition with immobilised ligand | 1 µM | remaining binding | 100% |
| O=c1[nH]c2ccccc2n1C1CCN(Cc2ccc(-c3[nH]c4cc5ncnc5cc4nc3-c3ccccc3)cc2)CC1 | cell-free assay |  |  | 0.5 µM | remaining signal | 97.7% |
| N#CC1(c2ccccn2)CCN(Cc2cc(C(=O)O)c(=O)n3ccccc23)CC1 | cell-free assay |  | competition with immobilised ligand | 1 µM | remaining binding | 99% |
| Cn1cc(-c2cc(F)cc(N3CCn4c(cc5c4CCCC5)C3=O)c2CO)cc(Nc2ccc(N3CCN(C4COC4)CC3)cn2)c1=O | enzyme activity | inhibitor |  | 0.1 µM | inhibition | 4% |
